Assay outcomes as filed in PubChem BioAssay.
Hits are enriched below; roughly 11% of the tested compounds scored in any of these assays.
TNAP act mid DEA = human TNAP enzyme activators, primary screen, biochemical, luminescent, intermediate phosphate acceptor level | Alkaline phosphatase, tissue-nonspecific isozyme (Homo sapiens), P05186 | purified TNAP, CDP-star luminescence, 100 mM DEA, 30 min; stronger effect = higher value; scale: 0 levamisole-inhibited, 1 vehicle-only enzyme | activation factor at 20 µM | 64,000 tested, under 10 active;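 active = activation factor of at least 2 at 20 µM, relative to controls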
S1P1 ag-PAM = S1P1 agonists and agonism potentiators, primary screen, cell-based, primary and confirmation screens, CRE-bla reporter; Sphingosine 1-phosphate receptor 1 (Homo sapiens), P21453; S1P1 CRE-bla cells, forskolin, beta-lactamase FRET, potentiator mode; S1P1 agonist co-added at EC20, 2 nM; 100% = saturating reference agonist, 0% = basal; activation, % at 9.5 µM; 56,000 compounds, 0.57% hits;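 active = activation above a cutoff set at the mean activation of all tested compounds plus 3 SD, cut at about 54% in these data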;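 also: forskolin at 4 µM as EC80 and the EC20 agonist is SEW2871; 100% = SEW2871 at its EC100 plus forskolin at EC80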
M1 agonist = M1 muscarinic receptor agonists, primary screen, CHO-M1 cells, Fluo-4 calcium, agonist mode. Fluo-4 calcium fluorescence; stronger effect = higher value. B-score at 10 µM. 64,000 compounds, 3% hits. AID 626, 2007;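 active = fluorescence rise, raw or as B-score row- and column-corrected plate score, outside the 99.7% band of its plate's samples, either direction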
S1P3 ag = human S1P3 receptor agonists, primary screen, cell-based, primary and confirmation, NFAT-BLA reporter; Sphingosine 1-phosphate receptor 3 (Homo sapiens), Q99500; S1P3 NFAT-BLA reporter cells, agonism, FRET ratio; relative to 1 µM S1P, basal subtracted; activation, % at 4.5 µM; 60,000 compounds, 0.1% hits; AID 373, 2006;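 active = activation above the screen-wide mean plus 3 SD, cut at about 4.5% in these data, passing the limit was not always enough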
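Assay system: stable CHO line with human S1P3, Gα16, NFAT-BLA reporter; Detection: FRET β-lactamase substrate fluorescence, excitation 405 nm, 460/535 nm emission ratio, background-subtracted; Read-out: percent activation versus median 1 µM S1P response, basal-subtracted, per plate; Incubation: cells plated overnight, compound 4 h 37 °C, substrate 2 h RT.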
D1 allo mod = D1 CRE-luciferase signal change, two-sided – cell-based, HEK293 D1, dopamine EC30, D1 allosteric modulator project, primary screen | 58,000 compounds, 5.9% hits | dopamine EC30 potentiation; actives deviate in either direction | B-score at 10 µM;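 active = luminescence count or its row- and column-corrected plate score outside the 99.7% band of the plate's sample wells, on either side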
Target sequence (P21728 whole entry, looked up): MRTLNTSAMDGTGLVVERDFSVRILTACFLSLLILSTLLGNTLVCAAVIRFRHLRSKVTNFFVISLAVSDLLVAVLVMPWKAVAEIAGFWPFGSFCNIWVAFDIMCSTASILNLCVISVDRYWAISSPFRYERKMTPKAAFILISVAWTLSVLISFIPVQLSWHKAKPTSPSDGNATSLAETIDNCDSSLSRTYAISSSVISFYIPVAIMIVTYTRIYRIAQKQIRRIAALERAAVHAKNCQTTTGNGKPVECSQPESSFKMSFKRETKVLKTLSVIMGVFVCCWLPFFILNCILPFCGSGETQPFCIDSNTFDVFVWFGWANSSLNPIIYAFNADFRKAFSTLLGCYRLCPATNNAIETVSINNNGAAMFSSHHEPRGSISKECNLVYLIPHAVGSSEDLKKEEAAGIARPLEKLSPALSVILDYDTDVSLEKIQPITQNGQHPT
M1 antagonist = antagonists of rat M1 muscarinic receptor | B-score at 10 µM | 64,000 compounds, 3.4% hits | CHO-M1 cells, Fluo-4 calcium, ACh EC80 antagonist mode; stronger effect = lower value;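 active = calcium fluorescence response, raw or row-and-column corrected B-score, differing from the plate sample mean either way at a set confidence level, mostly lower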
* hit, by the source's call; · = not tested or not shown.

SMILES	TNAP act mid DEA	S1P1 ag-PAM	M1 agonist	S1P3 ag	D1 allo mod	M1 antagonist
C=CCn1c(-c2cccs2)nc2nc3ccccc3nc21	0.9	-22.8	-0.641	0.1	0.853	0.0288
CC(=O)Nc1ccc(S(=O)(=O)NC2=NCN(CCOC(=O)c3ccccc3)CN2)cc1	1	-5.9	-0.753	-1.5	-5.21*	0.317
CN(Cc1cccs1)C(=O)COc1ccc(-c2nnco2)cc1	0.9	0.5	-0.317	-0.1	-0.342	-0.112
COc1cccc(C=Nc2cc(C)on2)c1O	1	4.2	0.00415	-0.1	0.214	0.105
CCOc1ccc(Nc2c3c(nc4ncnn24)CC(C)CC3)cc1 (stereo not given)	1	14.1	1.2	-0.5	0.291	2.43*
Fc1ccc(-c2nnc(-c3ccc(Cl)cc3Cl)o2)cc1	0.9	-1.1	-0.311	-1.8	-2.89*	1.5
COCCN(Cc1cc2cccc(C)c2n2nnnc12)C(=O)C(F)(F)F	0.9	-1.6	0.582	0.4	1.47	0.151
COc1ccc2nc(SCC(=O)NC(C)(C)C)[nH]c2c1	0.8	8.2	-0.175	-0.3	-2.15*	-0.0143
CCc1nc(SCC(=O)N2CCCc3ccccc32)c2c(=O)n(C)c(=O)n(C)c2n1	0.9	8.1	3.5*	-1.1	-0.433	-1.8
Cc1cc(Br)ccc1NC(=O)CNC(=O)CN(C)Cc1nc2ccccc2c(=O)[nH]1	1.1	17.1	-0.192	-1.8	-0.735	0.0246
COc1ccc(N2CCCn3c2nc2c3c(=O)n(CCc3ccccc3)c(=O)n2C)cc1	0.9	2.1	0.078	-0.5	-2.78*	-0.155
Cc1oc(-c2cccc(Cl)c2)nc1CN1CCC(C(=O)N2CCN(c3ccccn3)CC2)CC1	0.9	-10.8	2.8	0.1	-0.804	-1.77
COc1ccc(OCC(O)Cn2c(=N)n(CCN3CCCCC3)c3ccccc32)cc1 (stereo not given)	1.1	-17.0	1.25	-1.1	-0.83	-1.45
Cc1ccc(C)c(-n2c(Cc3cc(=O)[nH]c(=O)[nH]3)nnc2SCC(=O)NCC2CCCO2)c1 (stereo not given)	0.9	-12.3	-1.22	1.0	1.62	1.05
CCOc1ccc(C2C=C(c3ccccc3)Nc3nnnn32)cc1 (stereo not given)	0.9	13.0	0.507	0.4	-0.362	0.00516
COc1cc(C)nc(NS(=O)(=O)c2ccc(C)cc2)n1	0.8	9.6	0.922	-0.9	0.408	-0.0602
c1ccc(-c2cn3c4c(sc3n2)CCCC4)cc1	0.9	22.2	-0.114	-0.9	-9.94*	0.0999
CCCCn1c(SCC(=O)N2CCCc3ccccc32)nc2c1c(=O)n(C)c(=O)n2C	0.9	-17.3	9.69*	0.1	0.394	-0.0343
CCC(C(=O)N1CCc2cc(OC)c(OC)cc2C1)c1ccccc1 (stereo not given)	0.9	13.4	0.0144	-0.9	4.69	0.498
CC1(C)C2CCC13CS(=O)(=O)N[C@@H]3C2 (stereo not given in full)	0.9	9.2	-1.16	-0.3	0.515	0.551
c1ccc(Sc2nc(N3CCCCC3)nc(N3CCCCC3)n2)nc1	1	·	0.482	·	0.346	2.1*
CN(C)c1cccc(NC(=O)Cc2ccc(F)cc2)c1	0.9	-12.4	0.169	-1.7	0.0824	0.571
Cc1cc(C)cc(N2CCCn3c2nc2c3c(=O)n(CC(=O)OCc3ccccc3)c(=O)n2C)c1	1	-1.7	-0.204	-1.0	-1.11*	-0.336
CCOc1ccc(CCNC(=O)C2CCC(=O)N2C2CCCCC2)cc1OCC (stereo not given)	1	-0.4	1.31	-0.9	0.647	0.442
Cc1cc(C)n(-c2nc(NCC(C)O)c3c4c(sc3n2)CCCC4)n1 (stereo not given)	1	-84.6	0.0135	29.4*	0.902	-0.673
SMILES	TNAP act mid DEA	S1P1 ag-PAM	M1 agonist	S1P3 ag	D1 allo mod	M1 antagonist
Cc1ccc(-c2cc(C(=O)N3CCCC3)no2)cc1	0.8	-9.4	0.632	-0.2	-5.16*	0.947
Cc1ccccc1OCCCCc1c(C)n[nH]c1C	0.9	130.6*	-0.514	-1.6	-1.47	-0.923
COc1ccccc1OCC(O)Cn1c(=N)n(Cc2ccccc2)c2ccccc21 (stereo not given)	·	·	0.191	·	-4.73*	0.00716
CCOC(=O)C1CCCN(S(=O)(=O)c2cccc3cccnc23)C1 (stereo not given)	1	7.8	0.667	-1.1	0.0353	-1.88
O=C(CCC1CCCC1)c1c(O)c2ccccc2oc1=O	0.9	-1.6	8.17*	0.1	-3.15*	-2.08*
COC(=O)c1c(C)cc(C)n2c1nc1ccccc12	0.9	-11.3	-0.112	0.4	·	-1.3
CCOc1cccc(C2C(C(=O)c3ccco3)=C(O)C(=O)N2Cc2ccncc2)c1 (stereo not given)	0.8	·	0.206	·	1.12	0.308
CCN=C1SC(CC(=O)Nc2sc(C)c(C)c2C(=O)OC)C(=O)N1CC (stereo not given)	0.9	-0.1	-0.612	0.5	1.1	0.181
COc1ccc(Cl)cc1NC(=O)C1CSC(c2ccncc2)=N1 (stereo not given)	0.9	-4.8	0.235	-1.0	2.55	0.0232
CC(=O)c1ccc(NC(=O)c2ccn[nH]2)cc1	1	-10.0	-1.05	0.3	-2.25*	-0.0253
Cc1ccc(S(=O)(=O)NC(=O)c2cc(C)n(CCCN3CCOCC3)c2C)cc1	1	4.8	-0.0121	-0.4	-2.41*	0.152
O=C(CSc1nnc(Cc2csc(Nc3cccc(Cl)c3)n2)o1)N1CCc2ccccc21	0.9	78.4*	-0.294	-0.8	0.132	-0.794
CCOc1ccc(NC(=O)c2cccc3c2C(=O)N(Cc2cccnc2)C3)cc1	0.8	9.7	-0.118	0.4	1.76	0.347
COC(=O)c1ccc(CN2C(=O)NC3(CCCCC3C)C2=O)o1 (stereo not given)	0.9	·	-0.273	·	·	0.354
CCOc1ccccc1NC(=O)CCN1CCN(S(=O)(=O)c2ccc(Br)cc2)CC1	0.9	-33.8	1	0.0	-0.127	0.746
O=[n+]1c2c(n([O-])c3cc(F)ccc31)CCCC2	1	-4.6	-0.337	0.4	0.0512	-0.239
CCOC(=O)c1sc2nc(NC(=O)C3CCCCC3)sc2c1C	0.8	73.5*	1.68	-1.6	0.929	-0.745
COc1cc2nc3c4ccccc4n(CC#N)c3nc2cc1OC	0.9	-33.6	-0.402	0.9	2.09	0.812
COc1cccc(CNC(=O)Nc2cccs2)c1	1	6.4	·	-1.2	-3.4*	·
O=C1C2C3C=CC(CO)(O3)C2C(=O)N1c1ccccc1-c1ccccc1 (stereo not given)	1	153.8*	-0.0217	-1.2	0.0333	1.05
